Measurements taken from ChEMBL document CHEMBL4665666, “Discovery and characterization of trypanocidal cysteine protease inhibitors from the 'malaria box'” (Eur J Med Chem, 2019).

Experiments:
[1] = molecular target: T1, cathepsin B (Rattus norvegicus, UniProt P00787); assay: Inhibition of rat cathepsin B at 1 uM using Z-FR-AMC as substrate preincubated for 5 mins followed by substrate addition and measured after 15 mins by microplate reader based assay relative to control; conditions: probe Z-FR-AMC
[2] = molecular target: T2, cathepsin S (Homo sapiens, UniProt P25774); assay: Inhibition of recombinant human cathepsin S expressed in Escherichia coli at 1 uM using Z-VVR-AMC as substrate preincubated for 10 mins followed by substrate addition and measured after 15 mins by microplate reader based assay relative to control; conditions: probe Z-VVR-AMC, in the assay text read “preincubated for 5 mins” for “preincubated for 10 mins”, time 20 min
Method in brief: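 Run with or without 5 min compound–enzyme pre-incubation. AMC fluorescence at 380/460 nm over 15 min. Inhibition relative to DMSO (2% final); E64 1 µM as positive control. Two independent experiments, each in triplicate.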

[3] = molecular target: T2, cathepsin S; assay: Inhibition of recombinant human cathepsin S expressed in Escherichia coli at 1 uM using Z-VVR-AMC as substrate and measured after 15 mins without preincubation by microplate reader based assay relative to control; conditions: probe Z-VVR-AMC
[4] = molecular target: T1, cathepsin B; assay: Inhibition of rat cathepsin B at 1 uM using Z-FR-AMC as substrate measured after 15 mins without preincubation by microplate reader based assay relative to control; conditions: probe Z-FR-AMC
[5] = molecular target: Rhodesain (Trypanosoma brucei rhodesiense) (UniProt Q95PM0); assay: Inhibition of recombinant Trypanosoma brucei rhodesain expressed in Pichia pastoris at 0.5 uM using Z-FR-AMC as substrate and measured at 12 sec interval for 5 mins without preincubation by fluorimetric analysis relative to control
Method in brief: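 Recombinant rhodesain or cruzain (1 nM) in 0.1 M sodium acetate pH 5.5, 0.01% Triton X-100, 1 mM β-mercaptoethanol. Compound at a single concentration, either without or after 10 min enzyme pre-incubation. Z-FR-AMC 2.5 µM, read at 340/440 nm every 12 s for 5 min. Inhibition is relative to DMSO, with E-64 as positive control. Done in duplicate (primary screen) or triplicate.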

T2 sequence (P25774 whole entry): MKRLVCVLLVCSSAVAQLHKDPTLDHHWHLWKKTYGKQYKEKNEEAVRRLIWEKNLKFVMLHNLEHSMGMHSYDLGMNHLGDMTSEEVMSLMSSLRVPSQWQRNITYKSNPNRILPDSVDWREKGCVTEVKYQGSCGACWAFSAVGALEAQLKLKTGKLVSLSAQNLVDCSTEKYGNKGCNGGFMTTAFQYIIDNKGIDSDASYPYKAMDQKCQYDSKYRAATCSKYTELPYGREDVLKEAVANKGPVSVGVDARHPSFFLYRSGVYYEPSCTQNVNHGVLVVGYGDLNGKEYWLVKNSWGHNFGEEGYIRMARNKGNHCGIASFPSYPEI
T1 sequence (P00787 whole entry): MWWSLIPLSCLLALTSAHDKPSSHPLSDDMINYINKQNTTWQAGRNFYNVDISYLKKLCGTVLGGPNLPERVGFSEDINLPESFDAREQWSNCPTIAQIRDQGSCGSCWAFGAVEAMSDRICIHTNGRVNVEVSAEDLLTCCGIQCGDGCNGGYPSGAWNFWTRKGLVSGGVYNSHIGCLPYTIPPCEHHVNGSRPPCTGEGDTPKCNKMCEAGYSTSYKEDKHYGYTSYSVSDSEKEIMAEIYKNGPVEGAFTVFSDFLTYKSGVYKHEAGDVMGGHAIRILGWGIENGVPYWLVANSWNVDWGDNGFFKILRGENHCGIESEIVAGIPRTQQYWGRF
Chain of Rhodesain (Trypanosoma brucei rhodesiense) (Q95PM0 1-450): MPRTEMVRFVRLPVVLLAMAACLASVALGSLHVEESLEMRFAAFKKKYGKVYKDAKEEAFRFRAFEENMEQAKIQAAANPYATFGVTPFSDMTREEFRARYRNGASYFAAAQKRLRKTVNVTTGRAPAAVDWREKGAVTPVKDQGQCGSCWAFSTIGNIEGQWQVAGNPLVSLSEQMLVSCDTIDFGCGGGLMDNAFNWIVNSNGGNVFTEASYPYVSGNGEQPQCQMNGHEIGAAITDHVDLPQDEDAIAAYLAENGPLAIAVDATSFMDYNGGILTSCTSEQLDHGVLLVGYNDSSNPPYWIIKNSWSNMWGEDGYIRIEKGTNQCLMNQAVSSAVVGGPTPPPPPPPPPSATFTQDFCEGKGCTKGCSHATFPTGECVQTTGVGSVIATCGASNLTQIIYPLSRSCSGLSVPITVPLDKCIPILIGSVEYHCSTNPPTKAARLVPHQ

Compound `CC(C)C[C@H](NC(=O)[C@H]1O[C@@H]1C(=O)O)C(=O)NCCCCN=C(N)N` [E-64] has an inhibition at 0.25 h, 1 µM [1] of 100%, an inhibition at 0.25 h, 1 µM [2] of 99.9% and an inhibition at 0.25 h, 1 µM [3] of 99.9%. For the same compound, the inhibition at 0.25 h, 1 µM [4] was 99.1% and the inhibition [5] was 36%.
